# Assay outcomes (PubChem)
# The list is not random: actives were taken first. Their share in the collection is about 3.1%.
# Apaf-1 inh = inhibitors of human Apaf-1 apoptosome, primary screen, biochemical, DEVD-Rh110 fluorescence, uHTS; AID 489030, 2010; Apoptotic protease-activating factor 1 (Homo sapiens), O14727; reconstituted apoptosome caspase-3 activity; actives 0.71% (n = 330,000); inhibition, % at 20 µM; active = inhibition of at least 40% at 20 µM;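 also: plate controls were DMSO wells for no effect and DEVD-CHO caspase inhibitor wells for full effect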
#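 detection = Rh110 fluorescence intensity | test system = biochemical Apaf-1 apoptosome reconstitution | also added = cytochrome c and DEVD-Rh110 substrate | schedule = 30 min plus 50 min, RT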
# PAFAH1B2 inh = PAFAH1B2 enzyme inhibitors, primary screen, biochemical, fluorescence polarization, human; Platelet-activating factor acetylhydrolase IB subunit alpha2 (Homo sapiens), P68402; recombinant PAFAH1B2, FP-rhodamine activity probe; inhibition, % at 3.39 µM; actives 1.2% (n = 340,000);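 active = inhibition above the mean of all tested compounds plus 3 SD, cut at about 24% in these data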;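 also: 0% = enzyme with DMSO and 100% = wells lacking PAFAH1B2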
# Target sequence (P68402 whole entry, looked up): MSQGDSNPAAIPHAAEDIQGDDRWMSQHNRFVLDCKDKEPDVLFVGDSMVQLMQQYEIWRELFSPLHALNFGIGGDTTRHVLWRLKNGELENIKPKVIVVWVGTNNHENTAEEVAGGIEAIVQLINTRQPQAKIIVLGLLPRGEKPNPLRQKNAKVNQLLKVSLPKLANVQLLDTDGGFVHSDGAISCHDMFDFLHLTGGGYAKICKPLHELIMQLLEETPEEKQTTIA
# PAFAH1B3 FP inh = PAFAH1B3 enzyme inhibitors, primary screen, biochemical, fluorescence polarization, human. recombinant PAFAH1B3, FP-rhodamine probe. inhibition, % at 3.39 µM. actives 0.28% (n = 340,000). AID 492972, 2010;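 active = inhibition above the screen-wide average of all tested compounds plus 3 SD, cut at about 25% in these data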;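 also: 0% = enzyme with DMSO only and 100% = wells lacking PAFAH1B3 protein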
# Target sequence (Q15102 whole entry, looked up): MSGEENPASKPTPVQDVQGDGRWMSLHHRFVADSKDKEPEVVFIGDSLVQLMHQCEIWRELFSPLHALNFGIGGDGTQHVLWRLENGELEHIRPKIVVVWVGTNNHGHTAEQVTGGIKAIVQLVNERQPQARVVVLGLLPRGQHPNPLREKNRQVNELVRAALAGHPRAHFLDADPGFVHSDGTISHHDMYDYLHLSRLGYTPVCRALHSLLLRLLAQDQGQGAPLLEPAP
# PAFAH2 inh = PAFAH2 enzyme inhibitors, primary screen, biochemical, fluorescence polarization, human; recombinant PAFAH2, FP-rhodamine activity probe; AID 492956, 2010; inhibition, % at 3.39 µM; actives 0.99% (n = 340,000); Platelet-activating factor acetylhydrolase 2, cytoplasmic (Homo sapiens), Q99487;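 active = inhibition above the mean over all tested compounds plus 3 SD, cut at about 30% in these data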;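 also: inhibitors block probe labeling of enzyme so polarization drops; 0% = enzyme with DMSO and 100% = wells lacking PAFAH2 protein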
# pPAFAH FP inh = pPAFAH enzyme inhibitors, primary screen, biochemical, fluorescence polarization, human. actives 1.5% (n = 330,000). inhibition, % at 3.39 µM. recombinant pPAFAH, FP-rhodamine probe fluorescence polarization. AID 463082, 2010. Platelet-activating factor acetylhydrolase (Homo sapiens), Q13093;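 active = inhibition above the mean inhibition across the screen plus 3 SD, cut at about 25% in these data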;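 also: inhibitors block binding of the rhodamine activity-based probe so polarization drops; 0% = enzyme with DMSO and 100% = wells lacking pPAFAH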
# PAFAH2 confirm = PAFAH2 enzyme inhibitors, confirmation, biochemical, fluorescence polarization, human; recombinant PAFAH2, FP-rhodamine activity probe; inhibition, % at 3.39 µM; shares compounds with PAFAH2 inh; actives 65% (n = 2,300);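 active = mean inhibition over three repeats above a set limit taken from the earlier primary screen, cut at about 30% in these data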;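 also: inhibitor blocks binding of rhodamine activity probe so polarization falls; 0% = enzyme with DMSO and 100% = wells lacking PAFAH2 protein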
# Active calls of the source: *; nt = no result shown.
SMILES,Apaf-1 inh,PAFAH1B2 inh,PAFAH1B3 FP inh,PAFAH2 inh,pPAFAH FP inh,PAFAH2 confirm
Cc1[nH]c2ccccc2c1SCc1nnc(SCc2ccc(Cl)cc2)n1C,23,23,5,30*,9,30*
O=C(COC(=O)c1ccc(F)c(S(=O)(=O)N2CCCCC2)c1)NCc1ccc(F)cc1,5,1,7,32*,8,17
NS(=O)(=O)c1cccc(NS(=O)(=O)c2ccc(/C=C/C(=O)OCC(=O)c3ccccc3)cc2)c1,-3,2,-1,58*,2,49*
COc1ccc(N2CCOCC2)c(NC(=O)c2cccnc2)c1,4,-2,-4,-2,3,nt
COc1ccc(/C=C/C(=O)OCC(=O)Nc2c(C)cccc2C)cc1,-4,6,5,63*,7,65*
CCCCn1nc(C(=O)Nc2ccccc2N2CCCC2)c2ccccc2c1=O,30,3,2,-7,0,nt
O=C(COC(=O)c1ccc(F)cc1F)NCCC1=CCCCC1,-1,3,8,47*,17,31*
Cc1ccccc1C(C)NS(=O)(=O)c1ccc2c(c1)OCCO2 (stereo not drawn),3,5,14,2,-1,nt
COc1ccc(CCC(=O)NCCS(=O)(=O)N2CCN(c3ccccc3OC)CC2)cc1,3,3,11,10,0,nt
O=C(COC(=O)c1cccc(S(=O)(=O)N2CCOCC2)c1)Nc1ccc2c(c1)OCO2,7,2,6,66*,12,38*
O=C(CCl)N(CCc1ccccc1)CCc1ccccc1,17,5,9,6,2,nt
Cc1ccc(C)c(S(=O)(=O)Nc2ccc3oc(C)c(C(=O)O)c3c2)c1,11,-1,7,38*,24,14
Cc1ccccc1NC(=O)COC(=O)c1ccc(S(C)(=O)=O)c([N+](=O)[O-])c1,-10,1,-2,39*,11,13
CCOC(=O)Cn1c(COc2ccccc2OC)[n+](C)c2ccccc21,-7,nt,nt,nt,-7,nt
Cc1ccccc1OCCOc1cccc(/C=N/NC(=O)Cc2nnc(N)s2)c1,28,4,-4,33*,9,16
Clc1ccccc1C1Nc2cccc3cccc(c23)N1,35,0,9,7,12,nt
Cc1cccc(NC(=O)C(=O)C2C(=O)Nc3ccccc32)c1 (stereo not drawn),2,7,1,36*,-2,29
NC(=S)NN=C(c1ccc(F)cc1)C1CC1,nt,4,6,0,nt,nt
CCn1c(SCC(=O)Nc2oc(-c3ccccc3)c(-c3ccccc3)c2C#N)nnc1-c1ccncc1,20,23,1,9,9,nt
CNc1ccc(C(=O)OCC(=O)NC(=O)NC2CCCCC2)cc1[N+](=O)[O-],0,7,10,15,4,nt
O=C(CCNC(=O)c1ccccc1)OCC(=O)c1ccccc1,0,7,4,33*,0,5
Cc1sc2nc(-c3ccco3)oc(=O)c2c1C,20,0,11,62*,-2,47*
C/C(=N/OC(=O)C1CC1)c1cc(-c2ccc(Cl)cc2)no1,2,7,12,73*,2,61*
CCc1ccccc1NC(=S)N1CCN(c2cccc(OC)c2)CC1,6,5,10,4,2,nt
CSCCC(NC(=O)c1ccc([N+](=O)[O-])cc1Cl)C(=O)OC1CCCCC1=O (stereo not drawn),-4,2,5,-2,2,nt
SMILES,Apaf-1 inh,PAFAH1B2 inh,PAFAH1B3 FP inh,PAFAH2 inh,pPAFAH FP inh,PAFAH2 confirm
CCc1ccc(N2CC(C(=O)OCC(=O)N(CC)c3c(N)n(Cc4ccccc4)c(=O)[nH]c3=O)CC2=O)cc1 (stereo not drawn),nt,6,8,10,nt,nt
COc1ccc2c3c(cccc13)C(=O)N(O)C2=O,nt,4,-1,0,13,nt
CCC(C(=O)OCC(=O)Nc1c(C)nn(-c2ccccc2)c1C)c1ccccc1 (stereo not drawn),12,3,-1,1,12,nt
N#CC1(NC(=O)COC(=O)C23CC4CC(CC(O)(C4)C2)C3)CCCCC1,-8,4,9,48*,8,45*
CC(CC(=O)N1CCN(S(=O)(=O)c2ccc([N+](=O)[O-])cc2)CC1)c1ccccc1 (stereo not drawn),3,18,6,-8,0,nt
Cc1cc2ccccc2n1CCNC(=O)Cc1ccccc1,29,2,-6,6,7,nt
CCc1ccccc1NC(=O)COC(=O)c1cccs1,-104,5,-2,80*,8,76*
O=C(COC(=O)c1ccc2ncsc2c1)NCc1ccc(Cl)cc1,14,5,2,39*,1,25
CN(C)/C=C/C(=O)c1ccc(Cl)cc1,-2,2,1,0,2,nt
O=C(Nc1ccccc1C(=O)OCc1nnc(-c2ccccc2)o1)c1ccco1,18,5,-6,15,5,nt
O=C(COC(=O)c1cccs1)NCC1CCCCC1,-10,3,4,79*,5,82*
C/C(=N/NC(=O)CSc1nc2ccccc2s1)c1ccncc1,-13,5,4,5,0,nt
Cc1cccc(C)c1NC(=O)COC(=O)c1ccc2[nH]c3c(c2c1)CCCC3,-6,-2,3,70*,12,62*
COc1ccc(/C=C2/SC(c3ccc(C)cc3)=NC2=O)cc1OC,17,3,3,38*,4,26
O=C(CCC(=O)N1CCCC1)Nc1ccc(Cl)c(Cl)c1,-11,-6,3,54*,23,57*
CCn1c(SCc2c(Cl)cccc2Cl)nnc1-c1nn(-c2ccccc2)ccc1=O,6,0,9,49*,5,26
CC(C)(C)c1ccc(/C=C2\Oc3cc(O)ccc3C2=O)cc1,9,11,5,47*,16,36*
CCN(CC)c1ccc(C(=O)OCC(=O)Nc2cc(C)on2)cc1,4,0,6,90*,16,66*
COc1ccc(/C=C/C(=O)OCC(=O)Nc2cccc(S(=O)(=O)NC3=NCCCCC3)c2)cc1,9,-2,9,68*,3,50*
COc1ccc(C(=O)OCC(=O)c2ccccc2)cc1S(=O)(=O)N1CCOCC1,2,1,2,52*,-1,40*
